SMILES strings stand for the structures. Activity calls are given as the source filed them. No cut-off for these calls is given here.

Among the data in ChEMBL document CHEMBL2029204, “Latent hit series hidden in high-throughput screening data” (J Med Chem, 2012) are Activity values, retold here.

Series [1] relates to Huh-7. The experiment in a line: Cytotoxicity against human HuH7 cells after 24 hrs by resazurin reduction assay. The format is cell-based. To be noted: huh-7, 24 h. A digest of the protocol: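 Same multiplexed wells as the luciferase readout: cells with the Neo/EMCV-IRES-Fluc construct under Geneticin, exposed to compound for 24 h, then viability is read by non-invasive resazurin reduction before lysis. Eight concentrations from 0 to 10 μM, in quadruplicate. Activity is normalized to DMSO (0%) and 500 μM benzalkonium chloride (−100%).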

Series [2] relates to Nucleic Acid. Briefly: Agonist activity at ECMV genomic RNA internal ribosomal entry site in human HuH7 cells after 24 hrs by firefly luciferase reporter gene assay. The format is functional, cell-based. The note with it: Encephalomyocarditis virus; Huh-7. The gist of the method:
(§1)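 Cells carry a bicistronic construct (Neo translated cap-dependently, firefly luciferase under EMCV IRES) and are grown with Geneticin. After 24 h with or without compound, resazurin viability is read first, then cells are lysed and luciferase is quantified (Steady-Glo). Dose response uses eight concentrations from 0 to 10 μM in quadruplicate. Normalization: DMSO 0%, 500 μM benzalkonium chloride −100%. Values reported are AC50, absolute AC50 (activity at −50% for antagonists, 50% for agonists) and Amax (activity at highest concentration).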

Series [3] has as its system Nucleic Acid. The experiment in a line: Agonist activity at ECMV genomic RNA internal ribosomal entry site in human HuH7 cells assessed as activity measured at the highest concentration after 24 hrs by firefly luciferase reporter gene assay relative to control. Format: functional, cell-based. To be noted: Encephalomyocarditis virus; Huh-7. A digest of the protocol:
as §1
On the technique in general: A reporter such as luciferase makes a cellular process visible.

Series [4] relates to Nucleic Acid. The experiment in a line: Antagonist activity at ECMV genomic RNA internal ribosomal entry site in human HuH7 cells after 24 hrs by firefly luciferase reporter gene assay relative to control. The format is functional, cell-based. To be noted: Encephalomyocarditis virus; Huh-7. A digest of the protocol:
as §1

The subject of series [5] is Nucleic Acid. Briefly: Antagonist activity at ECMV genomic RNA internal ribosomal entry site in human HuH7 cells after 24 hrs by firefly luciferase reporter gene assay. The format is functional, cell-based. To be noted: Encephalomyocarditis virus; Huh-7. The gist of the method: as §1

`O=c1c2ccccc2nc2n1CCc1c-2[nH]c2ccccc12` [RUTAECARPINE]: the Activity entry in series [1] was “Non-toxic”; in series [2] it was 27.6 µM; in series [3] it was 1030.

Turning to `COCCn1c(NC(COC)c2ccc(OC)c(OC)c2)nc2c1c(=O)n(C)c(=O)n2C` (configuration not stated), the Activity entry in series [1] was “Non-toxic”; in series [3], 0.53. Besides, the outcome in series [2] was inactive.

Turning to `COc1ccccc1N1CCN(CC(O)COc2ccc(-c3cc(C#N)c(=O)[nH]c3C)cc2)CC1` (configuration not stated) [SATERINONE], the figures for the Activity result in series [1], in series [4] and in series [5] were “Non-toxic”, 172 and 5.46 µM, respectively.

For `COc1ccccc1N1CCN(CC(O)COc2cccc3ccccc23)CC1` (configuration not stated) [NAFTOPIDIL], the Activity result was “Non-toxic” in series [1], -34 in series [4] and 1.48 µM in series [5].

With `COc1ccc(OCC(O)CN2CCN(c3ccccc3OC)CC2)c(C(C)(C)C)c1` (configuration not stated), the Activity result in series [1] was “Non-toxic”; in series [4], -42; in series [5], 3.08 µM.

As to `COc1ccc2[nH]c3c(c2c1)CCn1c-3nc2cc3sc4c(c3cc2c1=O)CCCCCC4`, the Activity result was “Non-toxic” in series [1], 2.16 µM in series [2] and 26.2 in series [3].

As to `COCCn1c(NC(CO)c2ccc(OC)c(OC)c2)nc2c1c(=O)n(C)c(=O)n2C` (configuration not stated), the figures for the Activity result in series [1], in series [2] and in series [3] were “Non-toxic”, 42.8 µM and 346, respectively.

With `COc1ccc2[nH]c3c(c2c1)CCn1c-3nc2cc3sc4c(c3cc2c1=O)CCCC4`, the Activity result in series [1] was “Non-toxic”; in series [3] it was -7.44. In addition, in series [2], the result was inactive.

In the case of `CCc1cc2cc3c(=O)n4c(nc3cc2s1)-c1[nH]c2ccc(OC)cc2c1CC4`, the Activity entry in series [1] is “Non-toxic”; in series [2] it was 0.35 µM; in series [3], 33.5.
